# Rows were chosen to be rich in hits. Some 3.1% of all compounds tested hit in one or more screens of this group.
# SIRT5 block = blocks human SIRT5 desuccinylation of peptide. 330,000 compounds, 1.1% hits. Purified SirT5, succinyl-peptide AMC, trypsin-coupled fluorescence. inhibition, % at 15 µM; in the data active means inhibition above about 15%
# Target sequence (Q9NXA8 whole entry, looked up): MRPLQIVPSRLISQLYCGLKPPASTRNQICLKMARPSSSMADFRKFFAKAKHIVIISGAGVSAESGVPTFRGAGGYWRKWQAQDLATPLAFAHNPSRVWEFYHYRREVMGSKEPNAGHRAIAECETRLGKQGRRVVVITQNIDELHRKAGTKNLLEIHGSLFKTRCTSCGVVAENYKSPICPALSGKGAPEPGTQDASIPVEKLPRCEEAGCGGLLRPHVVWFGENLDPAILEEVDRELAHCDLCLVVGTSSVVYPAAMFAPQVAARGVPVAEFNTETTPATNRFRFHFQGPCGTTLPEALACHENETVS
# S100A4 MyoIIA = inhibitors of human S100A4 binding to myosin IIA peptide; AID 652163; S100A4/TAMRA-MyoIIA peptide fluorescence polarization; inhibition, % at 10.7 µM; 360,000 compounds, 0.14% hits; P26447;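 active means mean inhibition of at least 70% across replicates, with every replicate also reaching that level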
# Target sequence (P26447 whole entry, looked up): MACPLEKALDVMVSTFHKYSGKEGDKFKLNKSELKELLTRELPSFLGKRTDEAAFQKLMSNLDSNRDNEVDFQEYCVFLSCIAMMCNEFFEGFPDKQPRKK
#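 Test system – S100A4 monomer (human) · Compound – single-point compound testing · Schedule – 5 min incubation before reading · Probe or stimulus – TAMRA-labelled myosin IIA heavy-chain peptide probe, 5 nM · Benchmarks – neutral control DMSO, positive control TFP · Medium – Calcium-containing HEPES buffer, pH 7.2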
# ERAP1 HTS inh = inhibitors of human ERAP1 aminopeptidase. recombinant ERAP1, Leu-AMC fluorescence, 60 min. Q9NZ08. inhibition, % at 10.7 µM. 340,000 compounds, 0.15% hits;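 active means mean replicate inhibition of at least 30%, or all replicates individually reaching that 30% level; inactive means mean below 30% and not every replicate reaching it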
# CFTR F508del cor = correctors of CFTR F508del function in bronchial epithelial cells. 350,000 compounds, 0.36% hits. activity (quench increase), % at 7.58 µM. CFBE cells, YFP halide quenching; stimulated with forskolin plus potentiator P3; % fluorescence drop versus neutral controls;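 active means mean added fluorescence quench of at least 8% versus neutral control, with both replicates also reaching 8%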;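 further: cells transiently co-express mutant CFTR-F508del with the halide-sensitive YFP; corrector assay measuring rescue of mutant channel to the surface after 24 h compound exposure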
# Ecoli rRNA inh = inhibits bacterial ribosomal RNA function over humanized ribosomes. E. coli WT GFP vs humanized-ribosome RFP mutants, fluorescence, 24 h; hits give low values; DMSO median 0, no signal -100. GFP signal change (wild-type ribosome), % (test concentration not listed). 350,000 compounds, 1.6% hits;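 active means significant combined selectivity score with lowered wild-type GFP, culture density cut under 30%, mutant RFP and density less affected; inactive means any of these conditions unmet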
# A number is an active result; - = inactive; . = no result shown.
SMILES,SIRT5 block,S100A4 MyoIIA,ERAP1 HTS inh,CFTR F508del cor,Ecoli rRNA inh
O=C(Nc1ccccc1)N1C[C@H]2[C@@H](c3ccccc31)[C@@H](CO)N2C(=O)c1ccccn1,-,-,-,-,-
COc1ccc(S(=O)(=O)N2CCCCN3[C@H](C2)[C@@H](c2ccc(C#CC4CC4)cc2)[C@@H]3CO)cc1,.,.,.,-,-
CNC[C@H]1Oc2ccc(NC(=O)C3CC3)cc2CC(=O)N([C@@H](C)CO)C[C@H]1C,-,-,-,-,-
CCCNC(=O)C[C@H]1CC[C@@H]2[C@H](COc3ccc(NS(=O)(=O)c4ccccc4C)cc3C(=O)N2C)O1,-,-,-,-,-
CCCNC(=O)c1cc(C2CCCN(S(=O)(=O)c3cccc4cccnc34)C2)on1 (stereo unspecified),.,-,-,-,-15
CO[C@@H]1CN(C)C(=O)c2ccc(NC(=O)NC(C)C)cc2OC[C@@H](C)N(Cc2ccccc2)C[C@@H]1C,18,-,-,-,-
O=c1[nH]c(C2CCN(S(=O)(=O)c3ccccc3)CC2)nc2c1nnn2Cc1ccc2c(c1)OCCO2,-,-,-,-,-
CC(C)NC(=O)Nc1cccc2c1O[C@@H](CN(C)S(=O)(=O)c1ccc(F)cc1)[C@H](C)CN([C@H](C)CO)C2=O,-,-,-,-,-
O=C(CC(F)(F)F)N1C[C@@H]2[C@H](c3ccccc31)[C@H](CO)N2C(=O)Cc1ccccc1,-,-,-,-,-
C[C@]1(C(=O)NCc2cc(F)cc(C(F)(F)F)c2)C=C[C@@H](Cc2ccccc2)N1C(=O)c1ccccc1,34,-,-,-,-
COc1cc([C@H]2Oc3c(OC)cc(CCCO[C@@H]4O[C@H](CO)[C@@H](O)[C@H](O)[C@H]4O)cc3[C@@H]2CO)ccc1O,25,-,-,-,-
COCC(=O)N1[C@H](CO)[C@@H](c2ccccc2)[C@H]1CNC(=O)c1ccccn1,-,-,-,-,-
COc1ccc(CNC(=O)CCn2ccc3cc(S(=O)(=O)N4CCCC4)ccc32)cc1,34,-,-,-,-
NNC(=O)c1ccc(-c2ccccc2F)cc1,-,-,-,-,.
C[C@H]1CN([C@@H](C)CO)C(=O)c2cc(C3=CCCCC3)cnc2O[C@@H]1CN(C)C(=O)Cc1cccnc1,-,-,-,-,-
CNC[C@@H]1Oc2c(NC(=O)Nc3ccc(OC)cc3)cccc2C(=O)N([C@@H](C)CO)C[C@H]1C,.,.,.,-,-
COc1ccc(C(=O)NCC(=O)N/N=C/c2c(C)[nH]c3ccccc23)cc1,-,-,-,-,-
CC(=O)Nc1ccc(/C=C(\C#N)C(=O)NC2CCCCC2)cc1,-,-,-,-,-26.2
CCCCCCCCCCCCCCCC[n+]1ccccc1,-,-,75,-,-
CCOc1ccc(S(=O)(=O)N2CCCCC2)cc1NC(=O)c1ccccc1,-,-,-,12.0,-
CCN(CC(=O)Nc1c(F)cccc1F)C(=O)c1ccc2c(c1)NC(=O)C(C)S2 (stereo unspecified),27.4,-,-,-,-
COc1ccc(-c2cc(C(=O)N3CCN(c4ccccc4F)CC3)c3ccccc3n2)c(OC)c1,-,-,-,-,.
CC(C)(C)C(=O)c1c(N)[nH]c(C(=O)c2ccccc2)c1-c1ccc(Br)cc1,20,-,-,-,-
Cc1ccc(-n2cc(-c3ccccc3)c3c(=O)[nH]cnc32)cc1,.,-,-,-,-
NNC(=O)c1nn(-c2ccc(Cl)cc2)cc1O,-,-,.,-,-19
SMILES,SIRT5 block,S100A4 MyoIIA,ERAP1 HTS inh,CFTR F508del cor,Ecoli rRNA inh
CCS(=O)(=O)N1CCC2(CC1)CN(S(=O)(=O)c1cn(C)cn1)[C@@H](CO)c1[nH]c3cc(OC)ccc3c12,-,-,-,-,-
O=C1OCC2=C1C(c1ccc(F)cc1)c1cc3c(cc1N2)OCO3 (stereo unspecified),-,-,-,-,.
COCC(=O)N(C)C[C@@H]1Oc2ncc(C#Cc3ccc(OC)cc3)cc2C(=O)N([C@@H](C)CO)C[C@@H]1C,-,-,-,-,-
COc1ccccc1S(=O)(=O)N[C@H]1C=C[C@H](CC(=O)N2CCN(C)CC2)O[C@@H]1CO,-,-,-,-,-
COc1ccc(S(=O)(=O)N2CCCCN3[C@H](C2)[C@@H](c2ccc(C#CC(C)C)cc2)[C@@H]3CO)cc1,16,-,-,-,-
C[C@@H]1CN([C@H](C)CO)C(=O)c2cccc(NC(=O)c3nc4ccccc4s3)c2O[C@@H]1CN(C)Cc1ccccc1,-,-,-,-,-
Cc1ccc(-c2nnc(Nc3ccc(CC(N)=O)cc3)c3ccccc23)cc1S(=O)(=O)NCC1CCCO1 (stereo unspecified),-,-,-,-,-31
C[C@@H]1CN([C@@H](C)CO)S(=O)(=O)c2ccc(C#CC(C)(C)O)cc2O[C@@H]1CN(C)Cc1ccc(-c2ccccc2)cc1,19.0,-,-,-,-
O=C(NCCN1C(=O)S/C(=C\c2ccc(OC(F)F)cc2)C1=O)c1cnccn1,-,-,-,13,-
Cc1ccc(NC(=O)CCn2nnc3ccccc32)cc1,-,-,-,-,-
